CHT block – inhibits the human high affinity choline transporter; AID 488975; CHT-expressing cells, membrane potential dye, choline response; hits give low values; Q9GZV3; actives 0.86% (n = 310,000); B-score at 10 µM;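 active means B-score over 3 SD under the library average, and starting fluorescence ratio not unusually high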;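 further: choline stimulus applied at its EC90 after an EC20 pre-addition; B-score computed on integrated fluorescence ratio after choline addition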
Target sequence (Q9GZV3 whole entry, looked up): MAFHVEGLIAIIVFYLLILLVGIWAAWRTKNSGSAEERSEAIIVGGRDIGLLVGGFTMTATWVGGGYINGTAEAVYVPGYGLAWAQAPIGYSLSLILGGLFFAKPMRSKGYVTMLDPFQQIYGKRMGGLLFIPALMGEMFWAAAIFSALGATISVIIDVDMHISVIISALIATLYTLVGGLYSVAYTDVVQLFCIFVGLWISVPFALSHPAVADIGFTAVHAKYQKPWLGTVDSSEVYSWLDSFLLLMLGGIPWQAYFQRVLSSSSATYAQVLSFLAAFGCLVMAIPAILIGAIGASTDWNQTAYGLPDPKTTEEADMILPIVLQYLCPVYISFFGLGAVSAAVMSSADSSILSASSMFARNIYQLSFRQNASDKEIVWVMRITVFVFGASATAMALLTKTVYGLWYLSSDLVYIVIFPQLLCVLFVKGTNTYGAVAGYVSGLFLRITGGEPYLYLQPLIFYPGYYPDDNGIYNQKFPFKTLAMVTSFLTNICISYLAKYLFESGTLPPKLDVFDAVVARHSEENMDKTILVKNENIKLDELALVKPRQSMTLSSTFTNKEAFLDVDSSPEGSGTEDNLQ
GPR7 antag – human neuropeptides B/W receptor 1 antagonism; GPR7-expressing cells, fluorescence antagonist assay; inhibition, % at 4.4 µM; actives 1.1% (n = 290,000); in the data active means inhibition above about 16%, passing the limit was not always enough;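 further: cells stimulated with the agonist NPW; 0% = agonist with vehicle and 100% = vehicle without agonist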
CHT PAM – human CHT allosteric activation; Q9GZV3; CHT-expressing cells, membrane potential dye, choline EC20; hits give high values; LV-AA mutant CHT in HEK293 cells; B-score at 10 µM; actives 0.49% (n = 310,000);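 active means initial fluorescence not abnormally high and integrated response B-score, plate-corrected, over 3 SD above library mean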
p-CIP stab down – compounds decreasing mouse p/CIP protein stability; F442A p/CIP-EGFP cells, EGFP fluorescence, 16 h; actives 0.01% (n = 290,000); decrease of EGFP signal, % at 10 µM; Q05BA5;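 active means EGFP signal decrease of at least 30% at 10 µM or well 3 SD below plate mean, unless failing retest; inactive means the rest, including hits failing retest or dose response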
Pemphigus Ab inh – blocks pemphigus antibody binding to human desmoglein-3. AID 588358. binding (percent of control), % at 10 µM. actives 0.48% (n = 310,000). P32926. DSG3-coupled beads, scFv-anti-DSG3-GFP binding, flow cytometry; hits give low values;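 active means binding more than 3 SD below its plate's average and above zero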;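 further: hits lower antibody fragment binding to DSG3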
T cell HTS – T cell immune modulation candidate; actives 0.068% (n = 330,000); response (vesicle binding), % at 7 µM; 2C CD8+ T cell-vesicle binding, flow cytometry; hits give low values;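 active means response, share of CD8 T cells binding vesicles, and their 90th percentile fluorescence all below set limits, cut at about 80% in these data, passing the limit was not always enough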;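 further: values below 100% mean blocked vesicle binding to the CD8+ T cells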
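Benchmarks: naked versus QL9-loaded vesicles / Assay system: purified 2C TCR transgenic mouse naive CD8+ T cells / Technique: high-throughput flow cytometry with anti-B7-1 and anti-CD8 staining / Timing: Cell–vesicle co-incubation 1.5 h at 37 °C, staining 20 min on ice / Read-out: percent CD8+ FL2 mean versus row control / Probe or stimulus: QL9-loaded Drosophila micro-vesicles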
CHT act confirm – confirmation of human choline transporter (CHT) activators; shares compounds with CHT PAM; CHT-expressing cells, membrane potential dye fluorescence (FDSS); % of choline EC20–EC90 response window; HEK293 expressing CHT LV-AA mutant; choline added at its EC20; activation, % at 10 µM; actives 91% (n = 2,500);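 active means primary screen active, with duplicate mean activation above negative control mean plus 3 SD, cut at about 11% in these data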
HEK293 MP dye – CHT activator counter-screen hit in parental HEK293 cells. shares compounds with CHT PAM. membrane potential dye fluorescence (FDSS); measured after EC20 choline addition. ratio readout change at 10 µM, hits read low. actives 62% (n = 2,500). AID 623908;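 active means duplicate-averaged ratio beyond 3 SD from buffer wells, up or down, though filed actives are nearly all decreases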
Starred values were filed as active, the others as inactive. Most compounds without a hit are left out; they make up all but 2.3% or so of the library.

Screening N=C1C(c2ccc(Br)cc2)=C(O)C2CCc3ccccc3N12 (centres undefined) returned CHT block inactive, GPR7 antag 0, CHT PAM 13*, p-CIP stab down 1, Pemphigus Ab inh 97, T cell HTS inactive, CHT act confirm 55* and HEK293 MP dye -67*.
Screening Cc1noc(C)c1NC(=O)N(C)C[C@@H]1Oc2ncc(Br)cc2C(=O)N([C@@H](C)CO)C[C@@H]1C returned Pemphigus Ab inh 112.
Screening COc1ccccc1C(=O)Nc1ccnn1C1CCN(C/C=C/c2ccc(F)cc2)CC1 returned CHT block inactive, GPR7 antag 2, CHT PAM inactive, p-CIP stab down -7, Pemphigus Ab inh 112, T cell HTS 315, CHT act confirm 7 and HEK293 MP dye inactive.
`CNC(=O)/C(C#N)=C/c1c(N2CCCCCC2)nc2ccccn2c1=O` gave CHT block inactive, GPR7 antag -2, CHT PAM 6.4*, p-CIP stab down 5, Pemphigus Ab inh 103, T cell HTS 231, CHT act confirm -2 and HEK293 MP dye -36*.
For c1ccc(-c2cn(-c3ccccc3)c3[n+]2CCCS3)cc1 the results were CHT block inactive, GPR7 antag -5, CHT PAM inactive, p-CIP stab down -14, Pemphigus Ab inh 114 and T cell HTS 210.
Screening COc1ccc(CC(=O)NCc2nnc(SCc3ccc([N+](=O)[O-])cc3)n2C)cc1 returned CHT block inactive, GPR7 antag -9, CHT PAM inactive, p-CIP stab down -5, Pemphigus Ab inh 90 and T cell HTS 215.
`Cc1ccc(N/C(N)=N/c2nc(CSc3nnc(C)s3)cc(=O)[nH]2)c(C)c1` gave CHT block inactive, GPR7 antag 31*, CHT PAM 6.9*, p-CIP stab down -24, Pemphigus Ab inh 99, T cell HTS 354, CHT act confirm 24* and HEK293 MP dye inactive.
CSc1nc(SCC(=O)NC(c2ccccc2)c2ccccc2)c2c3c(sc2n1)CN(C)CC3 was read as CHT block inactive, GPR7 antag -13, CHT PAM inactive, p-CIP stab down -6, Pemphigus Ab inh 108 and T cell HTS 326.
`O=C(COC(=O)c1cc[n+]([O-])cc1)Nc1ccc(Cl)cc1[N+](=O)[O-]` gave CHT block inactive, GPR7 antag -14, CHT PAM inactive, p-CIP stab down 0, Pemphigus Ab inh 101, T cell HTS 370, CHT act confirm 20* and HEK293 MP dye -44*.
For CCc1ccc(CN(C)Cc2c(C(=O)N3CCOCC3)nc3c(C)cccn23)nc1 the results were Pemphigus Ab inh 104.
For COc1ccc(/C=N/Nc2ccccn2)cc1OC the results were CHT block inactive, GPR7 antag -13, CHT PAM inactive, p-CIP stab down 3, Pemphigus Ab inh 97, T cell HTS 550, CHT act confirm 42* and HEK293 MP dye -43*.
Cc1nnc(Nc2ccc3c(c2)ncn3C)c2ccccc12 was read as CHT block inactive, GPR7 antag -10, CHT PAM inactive, p-CIP stab down -5, Pemphigus Ab inh 97, T cell HTS 333, CHT act confirm 33* and HEK293 MP dye -47*.
Screening COCCNC(=O)/C(C#N)=C/c1c(N2CCN(C)CC2)nc2c(C)cccn2c1=O returned CHT block inactive, GPR7 antag -16, CHT PAM 9.7*, p-CIP stab down -9, Pemphigus Ab inh 110, T cell HTS 107, CHT act confirm 67* and HEK293 MP dye -56*.
CC(C)(C)c1ccc(OCC(=O)NNC(=O)CCc2ccccc2)cc1 was read as CHT block inactive, GPR7 antag 7, CHT PAM inactive, p-CIP stab down -9 and T cell HTS inactive.
C[C@H](CO)N1C[C@H](C)[C@@H](CN(C)S(=O)(=O)c2ccccc2)OCc2cnnn2CCCC1=O was read as Pemphigus Ab inh 106.
